In brackets after ≈: the same amount, converted by molar mass. Values belong to the compound of their own block, whether it stands above or below them. Activity calls are given as the source filed them. The rule behind the calls is not given here.
Columns and labels:
[1] = target: T1, Glycogen synthase kinase-3 beta (Homo sapiens, UniProt P49841); test: Inhibition of GSK-3beta (unknown origin) using (RREGGMSRPAS(p)VDG as substrate assessed as 32P[gamma-ATP] incorporation into substrate after 15 mins by autoradiography
Target sequence in this assay (P49841 whole entry): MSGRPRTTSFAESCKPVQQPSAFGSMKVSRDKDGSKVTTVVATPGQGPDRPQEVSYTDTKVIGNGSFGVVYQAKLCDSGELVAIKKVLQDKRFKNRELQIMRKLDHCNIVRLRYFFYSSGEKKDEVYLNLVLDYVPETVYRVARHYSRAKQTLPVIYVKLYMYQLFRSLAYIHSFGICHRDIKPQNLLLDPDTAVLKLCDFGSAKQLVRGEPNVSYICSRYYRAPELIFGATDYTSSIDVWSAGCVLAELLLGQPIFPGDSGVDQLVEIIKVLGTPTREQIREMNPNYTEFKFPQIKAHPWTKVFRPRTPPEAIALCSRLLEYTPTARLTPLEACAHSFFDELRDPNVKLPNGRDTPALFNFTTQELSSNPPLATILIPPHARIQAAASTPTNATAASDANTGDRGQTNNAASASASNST

[2] = target: T1, Glycogen synthase kinase-3 beta; test: Inhibition of human GSK-3beta-mediated tau phosphorylation in doxycycline/synthetic tau fibril-induced HEK293 cells assessed as increase in faster-mobility 17025 band at 1 uM after 48 hrs by Immunoblotting analysis; format: cell-based
How it was run: (§1)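 HEK-293 cells express full-length 4-repeat tau (T40) carrying P301L under a doxycycline-regulated promoter. Doxycycline induces expression; 48 h later cells are seeded with synthetic fibrils made from recombinant tau. They are then treated with 1 µM compound or vehicle for 48 h, with non-fibril cells as controls. Lysates are immunoblotted with AT180 (pT231/pS235), 17025 (total tau) and GAPDH as loading control.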
Target sequence in this assay (P49841 whole entry, looked up): as the sequence (P49841 whole entry) above

[3] = target: T1, Glycogen synthase kinase-3 beta; test: Inhibition of human GSK-3beta-mediated tau phosphorylation in doxycycline/synthetic tau fibril-induced HEK293 cells assessed as increase in faster-migrating AT180 band at 1 uM after 48 hrs by Immunoblotting analysis; format: cell-based; how it was run: as §1
Target sequence in this assay (P49841 whole entry, looked up): as the sequence (P49841 whole entry) above

[4] = target: T1, Glycogen synthase kinase-3 beta; test: Inhibition of GSK3beta in human NCI/ADR-RES cells up to 5 uM; format: cell-based
How it was run: (§2)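 Ovarian carcinoma OVCAR-8 cells and their cognate P-glycoprotein-overexpressing line NCI/ADR-RES. Compound tested at concentrations up to 5 µM.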
Target sequence in this assay (P49841 whole entry, looked up): as the sequence (P49841 whole entry) above

[5] = target: Serine/threonine-protein kinase RAF and Dual specificity mitogen-activated protein kinase kinase 1 (Raf/MEK) (Homo sapiens) (UniProt P04049+Q02750); test: Inhibition of human RAF1/MEK1 at 1 uM; format: protein assay
How it was run: (§3)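 Selectivity panel of 17 human protein kinases, each tested at a single 1 µM concentration. Read-out was percent inhibition of kinase activity. Values are the average of two independent measurements.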

[6] = target: cAMP-dependent protein kinase catalytic subunit alpha (Homo sapiens) (UniProt P17612); test: Inhibition of human PKAalpha at 1 uM; how it was run: as §3
[7] = target: T2, Serine/threonine-protein kinase Sgk1 (Homo sapiens) (UniProt O00141); test: Inhibition of human recombinant SGK1 using ATP/Ulight-RRRSLLE as substrate at 1 uM after 30 mins by LANCE assay; how it was run: as §3
T2 sequence (whole entry): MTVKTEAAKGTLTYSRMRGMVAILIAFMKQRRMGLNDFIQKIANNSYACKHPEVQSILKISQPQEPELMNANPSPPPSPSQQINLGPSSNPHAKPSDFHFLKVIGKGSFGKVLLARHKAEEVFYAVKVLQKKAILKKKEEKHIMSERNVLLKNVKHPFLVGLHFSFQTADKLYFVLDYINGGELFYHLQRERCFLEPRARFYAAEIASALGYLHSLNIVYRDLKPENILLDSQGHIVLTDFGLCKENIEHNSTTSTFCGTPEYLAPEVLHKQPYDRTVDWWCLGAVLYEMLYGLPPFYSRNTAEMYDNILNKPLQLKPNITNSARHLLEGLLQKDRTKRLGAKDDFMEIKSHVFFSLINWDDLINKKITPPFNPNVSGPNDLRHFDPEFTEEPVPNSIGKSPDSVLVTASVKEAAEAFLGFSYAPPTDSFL

[8] = target: Rho-associated protein kinase 1 (Homo sapiens) (UniProt Q13464); test: Inhibition of human recombinant ROCK1 using ATP/Ulight-RRRSLLE as substrate at 1 uM after 30 mins by LANCE assay; how it was run: as §3
[9] = target: Proto-oncogene tyrosine-protein kinase receptor Ret (Homo sapiens) (UniProt P07949); test: Inhibition of human recombinant RET expressed in insect cells using ATP/biotinyl-betaAbetaAbetaAAEEEEYFELVAKKK as substrate at 1 uM after 30 mins by HTRF assay; how it was run: as §3
Homo sapiens [10] = species on record: Homo sapiens; test: Inhibition of human recombinant PKA alpha expressed in Escherichia coli using ATP/Ulight-RRRSLLE as substrate at 1 uM after 10 mins by LANCE assay
How it was run: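 Single-concentration (1 µM) percent inhibition within a 17-member human kinase panel. Values are the average of two independent measurements.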

[11] = target: T1, Glycogen synthase kinase-3 beta; test: Inhibition of human GSK-3beta-mediated tau phosphorylation in doxycycline/synthetic tau fibril-induced HEK293 cells assessed as decrease in slow mobility of AT180 band at 1 uM after 48 hrs by Immunoblotting analysis; format: cell-based; how it was run: as §1
Target sequence in this assay (P49841 whole entry, looked up): as the sequence (P49841 whole entry) above

[12] = target: T3, Mitogen-activated protein kinase 13 (Homo sapiens) (UniProt O15264); test: Inhibition of human recombinant P38delta expressed in Escherichia coli using ATP/Ulight-CFFKNIVTPRTPPPSQGK-amide as substrate at 1 uM after 15 mins by LANCE assay; how it was run: as §3
T3 sequence (whole entry): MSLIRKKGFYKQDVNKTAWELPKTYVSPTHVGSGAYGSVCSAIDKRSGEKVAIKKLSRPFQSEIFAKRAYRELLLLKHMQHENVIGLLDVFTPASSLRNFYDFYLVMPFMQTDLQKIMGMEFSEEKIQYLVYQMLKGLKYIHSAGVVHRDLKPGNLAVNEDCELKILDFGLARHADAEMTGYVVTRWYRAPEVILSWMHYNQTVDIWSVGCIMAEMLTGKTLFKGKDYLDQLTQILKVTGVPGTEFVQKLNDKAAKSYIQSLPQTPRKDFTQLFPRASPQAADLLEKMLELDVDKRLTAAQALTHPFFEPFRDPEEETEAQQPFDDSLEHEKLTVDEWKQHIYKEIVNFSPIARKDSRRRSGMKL

[13] = target: Leucine-rich repeat serine/threonine-protein kinase 2 (Homo sapiens) (UniProt Q5S007); test: Inhibition of human recombinant LRRK2 expressed in insect cells using ATP/Ulight-RRRSLLE as substrate at 1 uM after 60 mins by LANCE assay; how it was run: as §3
[14] = target: Vascular endothelial growth factor receptor 2 (Homo sapiens) (UniProt P35968); test: Inhibition of human recombinant VGFR2 expressed in insect sf9 cells using ATP/Ulight-CAGAGAIETDKEYYTVKD as substrate at 1 uM after 60 mins by LANCE assay; how it was run: as §3
[15] = target: Mitogen-activated protein kinase 3 (Homo sapiens) (UniProt P27361); test: Inhibition of human recombinant ERK1 expressed in Escherichia coli using ATP/Ulight-CFFKNIVTPRTPPPSQGK-amide as substrate at 1 uM after 30 mins by LANCE assay; how it was run: as §3
[16] = target: Cyclin-dependent kinase 5/CDK5 activator 1 (Homo sapiens) (UniProt Q00535+Q15078); test: Inhibition of human recombinant CDK5/p35 expressed in insect cells using ATP/Ulight-CFFKNIVTPRTPPPSQGK-amide as substrate at 1 uM after 60 mins by LANCE assay; how it was run: as §3
[17] = target: Calcium/calmodulin-dependent protein kinase type II subunit alpha (Homo sapiens) (UniProt Q9UQM7); test: Inhibition of human recombinant CaMK2alpha using ATP/Ulight-CGSGSGRPRTSSFAEG as substrate at 1 uM after 30 mins by LANCE assay; how it was run: as §3
[18] = target: Tyrosine-protein kinase Fyn (Homo sapiens) (UniProt P06241); test: Inhibition of human recombinant Fyn expressed in insect cells using ATP/biotinyl-betaAbetaAbetaAYQAEENTYDEYEN as substrate at 1 uM after 60 mins by HTRF assay; how it was run: as §3
[19] = target: Platelet-derived growth factor receptor beta (Homo sapiens) (UniProt P09619); test: Inhibition of human recombinant PDGFRbeta expressed in insect cells using ATP/Ulight-PolyGAT[EAY(1:1:1)]n as substrate at 1 uM after 30 mins by LANCE assay; how it was run: as §3
[20] = target: Receptor-type tyrosine-protein kinase FLT3 (Homo sapiens) (UniProt P36888); test: Inhibition of human FLT3 at 1 uM; how it was run: as §3
[21] = target: Glycogen synthase kinase-3 alpha (Homo sapiens) (UniProt P49840); test: Inhibition of human recombinant GSK-3alpha using ATP/Ulight-CFFKNIVTPRTPPPSQGK-amide as substrate at 1 uM after 60 mins by LANCE assay; how it was run: as §3
[22] = target: T4, Aurora kinase A (Homo sapiens) (UniProt O14965); test: Inhibition of human recombinant Aurora A expressed in insect sf21 cells using ATP/Ulight-RRRSLLE as substrate at 1 uM after 15 mins by LANCE assay; how it was run: as §3
T4 sequence (whole entry): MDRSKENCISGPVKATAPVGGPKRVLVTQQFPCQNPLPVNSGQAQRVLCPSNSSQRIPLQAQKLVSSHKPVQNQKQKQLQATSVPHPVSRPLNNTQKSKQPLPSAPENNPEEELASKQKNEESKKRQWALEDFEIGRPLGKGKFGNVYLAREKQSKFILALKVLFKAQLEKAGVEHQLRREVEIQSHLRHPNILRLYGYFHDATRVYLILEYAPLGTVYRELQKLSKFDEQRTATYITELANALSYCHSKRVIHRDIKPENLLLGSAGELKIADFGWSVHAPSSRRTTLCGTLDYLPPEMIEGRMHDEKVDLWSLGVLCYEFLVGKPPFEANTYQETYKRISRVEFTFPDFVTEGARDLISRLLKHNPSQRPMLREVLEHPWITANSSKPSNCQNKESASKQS

Homo sapiens [23] = species on record: Homo sapiens; test: Selectivity ratio of IC50 for human recombinant CDK2 to IC50 for GSK-3beta (unknown origin)
[24] = target: Cyclin-dependent kinase 2 (Homo sapiens, UniProt P24941); test: Inhibition of human recombinant CDK2 using ATP/Ulight-CFFKNIVTPRTPPPSQGK-amide as substrate after 30 mins by LANCE assay
[25] = Aqueous solubility of the compound at pH 7.4; format: physicochemical
[26] = target: T1, Glycogen synthase kinase-3 beta; test: Inhibition of GSK3beta in human OVCAR8 cells up to 5 uM; format: cell-based; settings: OVCAR-8; how it was run: as §2
Target sequence in this assay (P49841 whole entry, looked up): as the sequence (P49841 whole entry) above

Proto-oncogene tyrosine-protein kinase receptor Ret (Homo sapiens), sequence (P07949 whole entry): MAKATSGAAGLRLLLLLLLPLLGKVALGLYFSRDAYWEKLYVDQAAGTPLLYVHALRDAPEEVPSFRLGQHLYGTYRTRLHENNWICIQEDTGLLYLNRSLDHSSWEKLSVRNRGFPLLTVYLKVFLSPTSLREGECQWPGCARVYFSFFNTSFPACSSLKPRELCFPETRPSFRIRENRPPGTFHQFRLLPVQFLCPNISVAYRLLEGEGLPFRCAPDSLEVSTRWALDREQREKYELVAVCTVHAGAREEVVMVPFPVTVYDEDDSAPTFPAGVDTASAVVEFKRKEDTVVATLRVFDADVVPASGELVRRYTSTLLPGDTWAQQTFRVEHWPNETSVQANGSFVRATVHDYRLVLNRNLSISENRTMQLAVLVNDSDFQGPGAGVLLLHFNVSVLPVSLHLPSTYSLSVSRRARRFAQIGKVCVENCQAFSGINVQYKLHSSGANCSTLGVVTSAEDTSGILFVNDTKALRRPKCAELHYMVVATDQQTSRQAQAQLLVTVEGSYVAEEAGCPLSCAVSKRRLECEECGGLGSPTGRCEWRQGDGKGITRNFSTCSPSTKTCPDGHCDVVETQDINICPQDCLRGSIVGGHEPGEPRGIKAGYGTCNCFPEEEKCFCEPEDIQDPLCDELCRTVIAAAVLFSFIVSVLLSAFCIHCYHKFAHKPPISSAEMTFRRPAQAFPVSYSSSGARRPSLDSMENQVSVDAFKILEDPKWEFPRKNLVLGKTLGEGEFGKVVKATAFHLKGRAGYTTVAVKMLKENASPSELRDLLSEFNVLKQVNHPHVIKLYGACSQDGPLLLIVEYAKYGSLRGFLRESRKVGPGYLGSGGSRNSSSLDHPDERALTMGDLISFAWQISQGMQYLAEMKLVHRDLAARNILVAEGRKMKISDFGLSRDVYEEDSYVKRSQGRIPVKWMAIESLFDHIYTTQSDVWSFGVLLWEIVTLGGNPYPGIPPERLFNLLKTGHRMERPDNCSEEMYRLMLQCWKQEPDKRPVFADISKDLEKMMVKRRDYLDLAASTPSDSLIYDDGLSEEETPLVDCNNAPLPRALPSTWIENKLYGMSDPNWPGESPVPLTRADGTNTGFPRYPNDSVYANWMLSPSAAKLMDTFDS
Mitogen-activated protein kinase 3 (Homo sapiens), sequence (P27361 whole entry): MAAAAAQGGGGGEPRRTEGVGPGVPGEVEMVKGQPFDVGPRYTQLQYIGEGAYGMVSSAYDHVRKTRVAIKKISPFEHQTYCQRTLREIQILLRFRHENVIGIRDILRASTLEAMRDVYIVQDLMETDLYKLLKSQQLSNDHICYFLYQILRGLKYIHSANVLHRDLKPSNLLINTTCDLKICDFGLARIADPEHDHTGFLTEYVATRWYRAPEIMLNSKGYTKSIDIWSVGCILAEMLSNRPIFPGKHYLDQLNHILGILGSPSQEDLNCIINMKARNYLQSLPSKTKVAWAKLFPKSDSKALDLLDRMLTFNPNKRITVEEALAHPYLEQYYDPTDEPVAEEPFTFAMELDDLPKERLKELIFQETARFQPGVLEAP
Serine/threonine-protein kinase RAF and Dual specificity mitogen-activated protein kinase kinase 1 (Raf/MEK) (Homo sapiens), sequence (P04049 whole entry, looked up): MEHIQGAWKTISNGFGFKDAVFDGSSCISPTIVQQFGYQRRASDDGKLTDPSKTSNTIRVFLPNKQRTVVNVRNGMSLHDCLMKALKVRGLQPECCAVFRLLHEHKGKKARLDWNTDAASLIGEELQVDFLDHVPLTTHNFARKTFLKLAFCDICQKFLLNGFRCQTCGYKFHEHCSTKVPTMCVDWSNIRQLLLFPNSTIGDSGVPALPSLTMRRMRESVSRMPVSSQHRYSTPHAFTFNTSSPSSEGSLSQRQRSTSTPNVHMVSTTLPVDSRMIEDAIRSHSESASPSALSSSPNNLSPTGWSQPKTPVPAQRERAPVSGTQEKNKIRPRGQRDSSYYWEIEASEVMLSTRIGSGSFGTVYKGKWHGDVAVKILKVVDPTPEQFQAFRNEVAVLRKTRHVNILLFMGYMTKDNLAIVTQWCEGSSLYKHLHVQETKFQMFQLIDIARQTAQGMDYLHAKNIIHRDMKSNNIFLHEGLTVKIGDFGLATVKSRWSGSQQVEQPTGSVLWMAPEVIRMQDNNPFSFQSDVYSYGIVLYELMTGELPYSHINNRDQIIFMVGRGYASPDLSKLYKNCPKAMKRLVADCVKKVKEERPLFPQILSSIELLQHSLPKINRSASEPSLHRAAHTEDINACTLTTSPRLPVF
Serine/threonine-protein kinase RAF and Dual specificity mitogen-activated protein kinase kinase 1 (Raf/MEK) (Homo sapiens), sequence (Q02750 whole entry, looked up): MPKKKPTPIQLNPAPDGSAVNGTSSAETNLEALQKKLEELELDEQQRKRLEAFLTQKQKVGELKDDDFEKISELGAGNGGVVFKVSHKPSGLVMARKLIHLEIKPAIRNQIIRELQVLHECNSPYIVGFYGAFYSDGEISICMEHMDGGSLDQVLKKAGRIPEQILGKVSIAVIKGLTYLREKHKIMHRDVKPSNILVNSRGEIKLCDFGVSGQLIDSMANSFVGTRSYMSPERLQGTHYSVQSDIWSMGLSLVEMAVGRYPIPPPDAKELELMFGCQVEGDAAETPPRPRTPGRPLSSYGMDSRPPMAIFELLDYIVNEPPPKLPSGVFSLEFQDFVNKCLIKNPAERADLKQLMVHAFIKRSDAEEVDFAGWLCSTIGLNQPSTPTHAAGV
Platelet-derived growth factor receptor beta (Homo sapiens), sequence (P09619 whole entry): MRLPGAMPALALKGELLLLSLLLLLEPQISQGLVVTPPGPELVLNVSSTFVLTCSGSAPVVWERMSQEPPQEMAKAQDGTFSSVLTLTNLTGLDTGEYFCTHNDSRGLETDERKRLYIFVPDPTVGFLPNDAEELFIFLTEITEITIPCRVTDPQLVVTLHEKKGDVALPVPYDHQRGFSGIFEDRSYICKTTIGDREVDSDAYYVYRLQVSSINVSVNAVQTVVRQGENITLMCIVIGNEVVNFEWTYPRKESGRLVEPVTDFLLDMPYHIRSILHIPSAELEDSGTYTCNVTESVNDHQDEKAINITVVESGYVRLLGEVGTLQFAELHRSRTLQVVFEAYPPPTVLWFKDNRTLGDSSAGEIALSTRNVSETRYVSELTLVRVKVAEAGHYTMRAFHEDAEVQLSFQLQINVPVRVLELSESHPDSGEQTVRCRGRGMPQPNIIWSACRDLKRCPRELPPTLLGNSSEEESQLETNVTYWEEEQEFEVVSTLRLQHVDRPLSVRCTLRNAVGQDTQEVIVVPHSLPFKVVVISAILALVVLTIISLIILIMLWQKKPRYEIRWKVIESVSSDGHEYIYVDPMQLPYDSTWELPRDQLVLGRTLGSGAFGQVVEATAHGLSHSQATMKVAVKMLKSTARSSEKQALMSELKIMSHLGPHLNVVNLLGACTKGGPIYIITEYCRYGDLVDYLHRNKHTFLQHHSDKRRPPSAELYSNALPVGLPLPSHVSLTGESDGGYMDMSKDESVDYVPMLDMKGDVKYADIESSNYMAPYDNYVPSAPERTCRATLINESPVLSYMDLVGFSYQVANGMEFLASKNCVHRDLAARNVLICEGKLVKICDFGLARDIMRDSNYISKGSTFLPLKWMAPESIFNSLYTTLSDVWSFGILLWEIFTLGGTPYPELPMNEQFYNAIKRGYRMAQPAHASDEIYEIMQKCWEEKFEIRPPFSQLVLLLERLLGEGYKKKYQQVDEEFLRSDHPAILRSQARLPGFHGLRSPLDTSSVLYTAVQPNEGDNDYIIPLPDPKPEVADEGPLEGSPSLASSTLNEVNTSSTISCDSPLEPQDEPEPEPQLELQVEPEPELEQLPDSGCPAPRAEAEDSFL
Calcium/calmodulin-dependent protein kinase type II subunit alpha (Homo sapiens), sequence (Q9UQM7 whole entry): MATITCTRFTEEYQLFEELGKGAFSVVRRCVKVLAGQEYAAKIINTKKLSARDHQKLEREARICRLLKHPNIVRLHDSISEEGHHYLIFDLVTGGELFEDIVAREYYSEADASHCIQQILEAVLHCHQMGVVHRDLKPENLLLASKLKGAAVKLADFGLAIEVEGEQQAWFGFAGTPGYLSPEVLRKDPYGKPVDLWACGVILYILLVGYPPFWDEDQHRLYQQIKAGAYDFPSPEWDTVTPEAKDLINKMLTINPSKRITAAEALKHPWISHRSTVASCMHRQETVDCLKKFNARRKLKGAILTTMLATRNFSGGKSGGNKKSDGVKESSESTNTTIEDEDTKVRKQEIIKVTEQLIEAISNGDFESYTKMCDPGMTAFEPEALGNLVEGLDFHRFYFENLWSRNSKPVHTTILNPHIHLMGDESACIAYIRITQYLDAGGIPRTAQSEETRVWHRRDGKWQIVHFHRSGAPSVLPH

IC50 [1]: 690 nM
SMILES: Cc1nn(-c2ccccc2)c2c1c1c(c3cccn32)C(=O)NC1=O

inhibition [2]: Active | inhibition [3]: Active | inhibition [4]: inactive | inhibition [5]: < 10% | inhibition [6]: < 10% | inhibition [7]: < 10% | inhibition [8]: < 10% | inhibition [9]: < 10% | inhibition (Homo sapiens [10]): < 10% | inhibition [11]: Active | inhibition [12]: < 10% | inhibition [13]: < 10% | inhibition [14]: < 10% | inhibition [15]: < 10% | inhibition [16]: < 10% | inhibition [17]: < 10% | inhibition [18]: < 10% | inhibition [19]: 13.7% | inhibition [20]: 30% | inhibition [21]: 98.3% | inhibition [22]: < 10% | Ratio IC50 (Homo sapiens [23]): > 10 | IC50 [24]: 2800 nM | IC50 [1]: 240 nM | solubility [25]: 3.1 µM (≈ 1.19 µg/mL) | inhibition [26]: inactive
SMILES: Cc1nn(-c2ccc(Cl)cc2Cl)c2c1c1c(c3cccn32)C(=O)NC1=O

IC50 [1]: 1690 nM
SMILES: O=C1NC(=O)c2c1c1cnn(-c3ccccc3)c1n1cccc21

IC50 [1]: 810 nM
SMILES: O=C1NC(=O)c2c1c1cnn(-c3ccccc3Cl)c1n1cccc21

IC50 [1]: 1210 nM
SMILES: Cc1ccccc1-n1ncc2c3c(c4cccn4c21)C(=O)NC3=O

IC50 [1]: 440 nM
SMILES: Cc1ccccc1-n1nc(C)c2c3c(c4cccn4c21)C(=O)NC3=O

IC50 [1]: 1000 nM
SMILES: COc1ccccc1-n1ncc2c3c(c4cccn4c21)C(=O)NC3=O

IC50 [1]: 940 nM
SMILES: Cc1nn(-c2ccccc2Cl)c2c1c1c(c3cccn32)C(=O)NC1=O
